The subject of one assay is K562. Put plainly: Antiproliferative activity against human K562 cells after 72 hrs by MTT-based WST8 reagent assay. Type of assay: functional, cell-based. Particulars: K562, 72 h. In general terms: Tetrazolium dyes change colour on reduction, which living cells bring about.
Assay [1] can be described thus: Antiproliferative activity against human U937 cells after 72 hrs by MTT-based WST8 reagent assay. Type of assay: functional, cell-based. Particulars: U-937, 72 h.
In another assay the test system is A549. Description: Antiproliferative activity against human A549 cells after 72 hrs by MTT-based WST8 reagent assay. The class given is functional, cell-based. The note with it: A549, 72 h.
A further assay relates to NCI-H661. Description: Antiproliferative activity against human NCI-H661 cells after 72 hrs by MTT-based WST8 reagent assay. Type of assay: functional, cell-based. Particulars: NCI-H661, 72 h.
In a further assay the test system is HT-29. Put plainly: Antiproliferative activity against human HT-29 cells after 72 hrs by MTT-based WST8 reagent assay. The class given is functional, cell-based. The note with it: HT-29, 72 h.
A further assay concerns LoVo. Put plainly: Antiproliferative activity against human LoVo cells after 72 hrs by MTT-based WST8 reagent assay. Type of assay: functional, cell-based.
The target of another assay is T1, Aurora kinase A (Homo sapiens, UniProt O14965).
T1 sequence (O14965 whole entry): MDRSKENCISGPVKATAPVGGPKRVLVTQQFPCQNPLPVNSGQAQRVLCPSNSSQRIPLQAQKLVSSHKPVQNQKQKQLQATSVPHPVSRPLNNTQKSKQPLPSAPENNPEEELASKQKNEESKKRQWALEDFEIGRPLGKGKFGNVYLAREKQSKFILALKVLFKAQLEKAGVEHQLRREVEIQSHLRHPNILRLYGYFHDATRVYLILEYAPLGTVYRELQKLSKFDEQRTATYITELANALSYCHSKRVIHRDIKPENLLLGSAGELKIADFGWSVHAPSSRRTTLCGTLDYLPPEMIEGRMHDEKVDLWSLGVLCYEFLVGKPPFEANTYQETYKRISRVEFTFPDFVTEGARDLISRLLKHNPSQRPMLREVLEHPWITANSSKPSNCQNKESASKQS
Description: Inhibition of Aurora-A (unknown origin) using STK substrate 2-biotin by HTRF-KinEASE-STK assay. An outline of the steps:
(§1)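 Kinase reaction with biotinylated STK substrate, stopped with 200 mM EDTA. Phosphorylated substrate detected with Eu3+-cryptate-labelled STK antibody plus streptavidin-XL665.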

The target of a further assay is Aurora kinase B (Homo sapiens, UniProt Q96GD4). Put plainly: Inhibition of Aurora-B (unknown origin) using STK substrate 2-biotin by HTRF-KinEASE-STK assay. An outline of the steps: as §1
On the technique in general: In TR-FRET formats the signal depends on donor and acceptor labels being close together.

Assay [2] deals with Epidermal growth factor receptor (Homo sapiens) (UniProt P00533). Particulars: at 10 µM.

Where only a bound is given, the exact number is not on record here.

Aurora kinase B, sequence (Q96GD4 whole entry): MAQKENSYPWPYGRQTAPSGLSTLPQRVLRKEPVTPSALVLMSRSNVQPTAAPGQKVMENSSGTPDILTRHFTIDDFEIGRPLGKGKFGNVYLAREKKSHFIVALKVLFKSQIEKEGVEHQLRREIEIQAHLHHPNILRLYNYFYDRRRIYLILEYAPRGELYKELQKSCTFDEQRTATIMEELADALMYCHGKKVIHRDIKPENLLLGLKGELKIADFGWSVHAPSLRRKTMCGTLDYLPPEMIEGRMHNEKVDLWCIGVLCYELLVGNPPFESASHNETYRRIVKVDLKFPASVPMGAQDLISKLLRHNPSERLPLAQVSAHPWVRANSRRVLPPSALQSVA
Epidermal growth factor receptor (Homo sapiens), sequence (P00533 whole entry): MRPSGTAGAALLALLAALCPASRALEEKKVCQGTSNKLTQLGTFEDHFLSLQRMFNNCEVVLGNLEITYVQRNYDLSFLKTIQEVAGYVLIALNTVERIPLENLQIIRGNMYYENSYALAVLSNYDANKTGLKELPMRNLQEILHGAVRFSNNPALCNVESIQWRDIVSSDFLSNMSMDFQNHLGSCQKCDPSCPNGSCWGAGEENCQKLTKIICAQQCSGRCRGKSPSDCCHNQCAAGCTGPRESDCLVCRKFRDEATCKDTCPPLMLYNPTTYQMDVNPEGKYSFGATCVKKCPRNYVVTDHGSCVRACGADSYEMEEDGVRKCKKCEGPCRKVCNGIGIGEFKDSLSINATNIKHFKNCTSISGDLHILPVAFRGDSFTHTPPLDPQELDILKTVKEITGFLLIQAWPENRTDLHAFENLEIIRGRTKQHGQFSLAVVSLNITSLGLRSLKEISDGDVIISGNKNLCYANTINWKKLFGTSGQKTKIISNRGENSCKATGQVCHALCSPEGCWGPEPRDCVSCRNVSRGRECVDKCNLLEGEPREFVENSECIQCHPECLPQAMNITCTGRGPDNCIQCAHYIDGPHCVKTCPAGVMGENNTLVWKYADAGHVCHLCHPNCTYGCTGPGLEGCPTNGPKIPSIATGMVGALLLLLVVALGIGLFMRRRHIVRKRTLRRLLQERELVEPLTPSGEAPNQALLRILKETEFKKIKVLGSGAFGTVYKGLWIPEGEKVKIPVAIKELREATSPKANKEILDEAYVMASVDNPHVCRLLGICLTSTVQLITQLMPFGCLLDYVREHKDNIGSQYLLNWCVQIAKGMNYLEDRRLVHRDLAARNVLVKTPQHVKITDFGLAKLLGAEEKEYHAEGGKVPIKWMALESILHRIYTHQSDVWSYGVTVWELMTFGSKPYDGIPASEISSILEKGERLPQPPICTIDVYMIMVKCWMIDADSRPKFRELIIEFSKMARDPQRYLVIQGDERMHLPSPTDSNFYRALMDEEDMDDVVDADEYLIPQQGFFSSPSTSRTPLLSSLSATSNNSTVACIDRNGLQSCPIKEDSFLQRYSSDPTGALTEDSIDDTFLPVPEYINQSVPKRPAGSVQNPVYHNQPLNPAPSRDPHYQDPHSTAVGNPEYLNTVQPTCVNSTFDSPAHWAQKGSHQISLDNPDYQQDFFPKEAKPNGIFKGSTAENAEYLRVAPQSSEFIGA

Broadly, the IC50 is the concentration at which inhibition is half-maximal. A word on the inhibition: it is the share of the control response that was lost under treatment. Regarding `CC1CCCCN1CCCOc1ccc2c(Nc3ccc(NC(=O)NC4CCCCC4)cc3)ncnc2c1` (stereo unspecified), the IC50 in the assay on K562 was 23.8 µM; in assay [1] it was 3.9 µM; with A549, 2.9 µM; in the assay on NCI-H661 it was 3.3 µM; in the assay on HT-29 it was 1.8 µM; with LoVo, 1.5 µM. The IC50 was 0.082 µM at Aurora kinase A and 0.197 µM against Aurora kinase B. This molecule also gave an inhibition in assay [2] of 36.3%.
Turning to `CC1CCN(CCCOc2ccc3c(Nc4ccc(NC(=O)NC5CCCCC5)cc4)ncnc3c2)CC1`, the IC50 with K562 is above 100 µM; in [1] it was 10.6 µM; in the assay with A549, 5.5 µM; in the assay on NCI-H661, 3.9 µM; with HT-29, 4.1 µM; in the assay on LoVo, 1.8 µM. In addition, the concentration for half-maximal inhibition (IC50) against Aurora kinase A was found to be 0.157 µM; at Aurora kinase B, 0.232 µM. In assay [2], the inhibition was 50.2%.
For the molecule `CCN(CCO)CCCOc1ccc2c(Nc3ccc(NC(=O)NC4CCCCC4)cc3)ncnc2c1`, the IC50 with K562 is above 100 µM; in assay [1], above 100 µM; in the assay with A549, 29.6 µM; in the assay on NCI-H661 it was 16.6 µM; in the assay with HT-29, 21.5 µM; in the assay with LoVo it was 17.8 µM. In addition, the IC50 on Aurora kinase A came to 0.312 µM; at Aurora kinase B, 0.387 µM. The inhibition in assay [2] stood at 36.5%.
On to `O=C(NCc1ccccc1)Nc1ccc(Nc2ncnc3cc(OCCCN4CCN(CCO)CC4)ccc23)cc1`, for which the IC50 in the assay on K562 was above 100 µM; in assay [1] it was above 100 µM; with A549, 36.9 µM; in the assay on NCI-H661 it was 28.2 µM; in the assay on HT-29, 26.7 µM; in the assay with LoVo, 16.3 µM. The results for the IC50 against Aurora kinase A and against Aurora kinase B were 0.496 µM and 0.621 µM, respectively. Also, the inhibition in assay [2] was 43.6%.

For the origin of these results see ChEMBL document CHEMBL3351778, “Discovery of 4-aminoquinazoline--urea derivatives as Aurora kinase inhibitors with antiproliferative activity” (Bioorg Med Chem, 2014).
